Measured values taken from ChEMBL document CHEMBL1139418, “Synthesis and SAR of novel parenteral anti-pseudomonal cephalosporins: discovery of FR264205” (Bioorg Med Chem Lett, 2008).
Converted amounts (≈) assume the structure as drawn.

Key:
Mus musculus = test: Induction of convulsion in intracerebroventricular dosed mouse; type: organism-based; settings: in vivo, icv_or_intrathecal
Pseudomonas aeruginosa [1] = test: Antipseudomonal activity against Pseudomonas aeruginosa class A TEM beta-lactamase-induced clinical isolate FP2056 by CLSI method; type: functional
Pseudomonas aeruginosa [2] = test: Antipseudomonal activity against Pseudomonas aeruginosa clinical isolates by CLSI method; type: functional
Pseudomonas aeruginosa [3] = test: Antipseudomonal activity against Pseudomonas aeruginosa class C AmpC(1d) beta-lactamase-induced clinical isolate FP1380 by CLSI method; type: functional; settings: 24 h
Pseudomonas aeruginosa [4] = test: Outer-membrane permeability assessed as ratio of MIC for Pseudomonas aeruginosa in absence of DEAE-dextran to MIC for Pseudomonas aeruginosa in presence of DEAE-dextran; type: functional
Method in brief: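 MIC per CLSI method, measured for each strain with and without the outer-membrane permeabilizer DEAE-dextran. Permeability index is the ratio of MIC without additive to MIC with additive.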

[5] = Pseudomonas aeruginosa, read-out: MIC50

SMILES	MIC (Pseudomonas aeruginosa [1])	MIC50 (Pseudomonas aeruginosa [2]; [5])	MIC (Pseudomonas aeruginosa [3])	MIC50 (Pseudomonas aeruginosa [2])	ED50 (Mus musculus)	Ratio (Pseudomonas aeruginosa [4])
Cn1c(N)c(CN)c[n+]1CC1=C(C(=O)[O-])N2C(=O)[C@@H](NC(=O)/C(=N\OC(C)(C)C(=O)O)c3nsc(N)n3)[C@H]2SC1	0.5 µg/mL (≈ 0.841 µM)	0.5 µg/mL (≈ 0.841 µM)	8 µg/mL (≈ 13.5 µM)	–	39.3 µg	–
Cn1c(N)c(NC(=O)CN)c[n+]1CC1=C(C(=O)[O-])N2C(=O)[C@@H](NC(=O)/C(=N\OC(C)(C)C(=O)O)c3nsc(N)n3)[C@H]2SC1	0.5 µg/mL (≈ 0.784 µM)	0.5 µg/mL (≈ 0.784 µM)	2 µg/mL (≈ 3.14 µM)	–	> 200 µg	–
Cn1c(N)c(/C=C/CN)c[n+]1CC1=C(C(=O)[O-])N2C(=O)[C@@H](NC(=O)/C(=N\OC(C)(C)C(=O)O)c3nsc(N)n3)[C@H]2SC1	1 µg/mL (≈ 1.61 µM)	0.5 µg/mL (≈ 0.806 µM)	2 µg/mL (≈ 3.22 µM)	–	122 µg	–
CO/N=C(/C(=O)N[C@@H]1C(=O)N2C(C(=O)[O-])=C(C[n+]3ccn4ncccc43)CS[C@H]12)c1nsc(N)n1	2 µg/mL (≈ 3.88 µM)	2 µg/mL (≈ 3.88 µM)	32 µg/mL (≈ 62.1 µM)	–	230 µg	–
CC(C)(O/N=C(\C(=O)N[C@@H]1C(=O)N2C(C(=O)[O-])=C(C[n+]3cccc(NC(=N)N)c3)CS[C@H]12)c1nsc(N)n1)C(=O)O	1 µg/mL (≈ 1.65 µM)	1 µg/mL (≈ 1.65 µM)	8 µg/mL (≈ 13.2 µM)	–	–	16
CC(C)(O/N=C(\C(=O)N[C@@H]1C(=O)N2C(C(=O)[O-])=C(C[n+]3ccc(CCN)cc3)CS[C@H]12)c1nsc(N)n1)C(=O)O	1 µg/mL (≈ 1.69 µM)	1 µg/mL (≈ 1.69 µM)	4 µg/mL (≈ 6.77 µM)	–	–	8
Cn1c(N)c(CNC(=N)N)c[n+]1CC1=C(C(=O)[O-])N2C(=O)[C@@H](NC(=O)/C(=N\OC(C)(C)C(=O)O)c3nsc(N)n3)[C@H]2SC1	0.5 µg/mL (≈ 0.785 µM)	0.5 µg/mL (≈ 0.785 µM)	1 µg/mL (≈ 1.57 µM)	0.5 µg/mL (≈ 0.785 µM)	4.69 µg	–
CC(C)(O/N=C(\C(=O)N[C@@H]1C(=O)N2C(C(=O)[O-])=C(C[n+]3ccccc3)CS[C@H]12)c1csc(N)n1)C(=O)O [CEFTAZIDIME]	2 µg/mL (≈ 3.66 µM)	2 µg/mL (≈ 3.66 µM)	128 µg/mL (≈ 234 µM)	–	71 µg	–
Cn1c(N)c(NC(=O)NCCN)c[n+]1CC1=C(C(=O)O)N2C(=O)[C@@H](NC(=O)/C(=N\OC(C)(C)C(=O)[O-])c3nsc(N)n3)[C@H]2SC1 [CEFTOLOZANE]	0.5 µg/mL (≈ 0.75 µM)	0.5 µg/mL (≈ 0.75 µM)	2 µg/mL (≈ 3 µM)	–	428 µg	–

Now from value to compound, other results behind:

MIC (Pseudomonas aeruginosa [1])	MIC50 (Pseudomonas aeruginosa [2]; [5])	MIC (Pseudomonas aeruginosa [3])	MIC50 (Pseudomonas aeruginosa [2])	SMILES	ED50 (Mus musculus)	Ratio (Pseudomonas aeruginosa [4])
1 µg/mL	1 µg/mL	16 µg/mL	–	CC(C)(O/N=C(\C(=O)N[C@@H]1C(=O)N2C(C(=O)[O-])=C(C[n+]3ccc(N)n3CCO)CS[C@H]12)c1nsc(N)n1)C(=O)O.Cl	46.9 µg	64
1 µg/mL (≈ 1.78 µM)	1 µg/mL (≈ 1.78 µM)	32 µg/mL (≈ 56.9 µM)	–	CC(C)(O/N=C(\C(=O)N[C@@H]1C(=O)N2C(C(=O)[O-])=C(C[n+]3cccc(N)c3)CS[C@H]12)c1nsc(N)n1)C(=O)O	–	32
1 µg/mL	1 µg/mL	16 µg/mL	–	CC(C)(O/N=C(\C(=O)N[C@@H]1C(=O)N2C(C(=O)O)=C(C[n+]3ccc4n3CCN4)CS[C@H]12)c1nsc(N)n1)C(=O)O.O=S(=O)([O-])O	–	–
1 µg/mL	1 µg/mL	4 µg/mL	–	CC(C)(O/N=C(\C(=O)N[C@@H]1C(=O)N2C(C(=O)O)=C(C[n+]3ccc4n3CCCN4)CS[C@H]12)c1nsc(N)n1)C(=O)O.O=S(=O)([O-])O	–	–
1 µg/mL (≈ 1.83 µM)	2 µg/mL (≈ 3.65 µM)	32 µg/mL (≈ 58.4 µM)	–	CC(C)(O/N=C(\C(=O)N[C@@H]1C(=O)N2C(C(=O)[O-])=C(C[n+]3ccccc3)CS[C@H]12)c1nsc(N)n1)C(=O)O	–	–
1 µg/mL (≈ 1.63 µM)	1 µg/mL (≈ 1.63 µM)	8 µg/mL (≈ 13.1 µM)	–	CC(C)(O/N=C(\C(=O)N[C@@H]1C(=O)N2C(C(=O)[O-])=C(C[n+]3ccc(N)n3CCCF)CS[C@H]12)c1nsc(N)n1)C(=O)O	–	–
1 µg/mL (≈ 1.77 µM)	1 µg/mL (≈ 1.77 µM)	32 µg/mL (≈ 56.6 µM)	–	Cn1c(N)cc[n+]1CC1=C(C(=O)[O-])N2C(=O)[C@@H](NC(=O)/C(=N\OC(C)(C)C(=O)O)c3nsc(N)n3)[C@H]2SC1	–	–
